Measurements published in ChEMBL document CHEMBL1125378, “alpha-Methyl polyamines: metabolically stable spermidine and spermine mimics capable of supporting growth in cells depleted of polyamines” (J Med Chem, 1992).
Where “and” joins values, the source holds several entries; their conditions need not be identical. Equal values may be shown once.

Columns and labels:
[1] = test system: HT-29; experiment: Compound level in 72 hr DFMO (5 mM)-treated HT-29 cells after exposure to 25 uM 1-methylspermine; assay type: functional, cell-based; settings: Homo sapiens
Procedure, shortened: (§1)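 HT29 cells pretreated with 5 mM DFMO for 120 h, then polyamine added and culture continued with DFMO for 72 h (experiment A); refed at 96 h. Cellular polyamine content given as nmol/mg protein (detection limit 0.2). SD from at least four separate experiments.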

[2] = test system: SV3T3; experiment: Compound level in 72 hr DFMO (5 mM)-treated SV3T3 cells after exposure to 1 uM 1-methylspermidine; assay type: functional, cell-based; settings: Mus musculus
Procedure, shortened: (§2)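 SV-3T3 fibroblasts (experiment A) held in 5 mM DFMO for 72 h before polyamine addition and throughout a further 72 h. Intracellular polyamines expressed as nmol/mg protein (detection limit 0.05). SD from at least four separate experiments, or duplicate where no SD is given.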

[3] = test system: HT-29; experiment: Compound level in 72 hr DFMO (5 mM)-treated HT-29 cells after exposure to 10 uM 1-methylspermine; assay type: functional, cell-based; settings: Homo sapiens; procedure, shortened: as §1
[4] = test system: HT-29; experiment: Compound level in 72 hr DFMO (5 mM)-treated HT-29 cells after exposure to 25 uM 1-methylspermidine; assay type: functional, cell-based; settings: Homo sapiens; procedure, shortened: as §1
[5] = test system: SV3T3; experiment: Compound level in 72 hr DFMO (5 mM)-treated SV3T3 cells after exposure to 1 uM 1-methylspermine; assay type: functional, cell-based; settings: Mus musculus; procedure, shortened: as §2
[6] = test system: SV3T3; experiment: Compound level in 72 hr DFMO (5 mM)-treated SV3T3 cells after exposure to 25 uM 1-methylspermine; assay type: functional, cell-based; settings: Mus musculus; procedure, shortened: as §2
[7] = test system: L1210; experiment: Compound level in 72 hr DFMO (5 mM)-treated L1210 cells after exposure to 10 uM 1-methylspermidine; assay type: functional, cell-based; settings: Mus musculus
Procedure, shortened: (§3)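 L1210 cells held in 5 mM DFMO for 72 h before polyamine addition and through a further 72 h, refed at 72 h; controls without DFMO cultured 72 h in total. Intracellular polyamines reported as nmol/mg protein (detection limit 0.2). Mean ± SD from at least four separate experiments.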

[8] = test system: HT-29; experiment: Compound level in 72 hr DFMO (5 mM)-treated HT-29 cells after exposure to 10 uM 1-methylspermidine; assay type: functional, cell-based; settings: Homo sapiens; procedure, shortened: as §1
[9] = test system: L1210; experiment: Compound level in 72 hr DFMO (5 mM)-treated L1210 cells after exposure to 10 uM 1-methylspermine; assay type: functional, cell-based; settings: Mus musculus; procedure, shortened: as §3
[10] = test system: SV3T3; experiment: Compound level in 72 hr DFMO (5 mM)-treated SV3T3 cells after exposure to 10 uM 1-methylspermine; assay type: functional, cell-based; settings: Mus musculus; procedure, shortened: as §2
[11] = test system: SV3T3; experiment: Compound level in 72 hr DFMO (5 mM)-treated SV3T3 cells after exposure to 25 uM 1-methylspermidine; assay type: functional, cell-based; settings: Mus musculus; procedure, shortened: as §2
[12] = test system: SV3T3; experiment: Compound level in 72 h DFMO (5 mM)-treated SV3T3 cells after exposure to 10 uM 1-methylspermidine; assay type: functional, cell-based; settings: Mus musculus; procedure, shortened: as §2
[13] = Retention time was determined; assay type: ADME
[14] = test system: SV3T3; experiment: Compound level in 72 hr DFMO (5 mM)-treated SV3T3 cells after exposure to 10 uM spermidine; assay type: functional, cell-based; settings: Mus musculus; procedure, shortened: as §2
[15] = test system: HT-29; experiment: Compound level in 72 hr DFMO (5 mM)-treated HT-29 cells after exposure to 10 uM spermidine; assay type: functional, cell-based; settings: Homo sapiens; procedure, shortened: as §1
[16] = test system: SV3T3; experiment: Compound level in 96 hr DFMO (5 mM)-treated SV3T3 cells after exposure to 10 uM 1,12-dimethylspermine; assay type: functional, cell-based; settings: Mus musculus
[17] = test system: SV3T3; settings: Mus musculus
[18] = test system: HT-29; experiment: Compound level in 72 hr DFMO (5 mM)-treated HT-29 cells after exposure to 25 uM 1,12-dimethylspermine; assay type: functional, cell-based; settings: Homo sapiens, in the assay text read “120 hr” for “72 hr”
Procedure, shortened: (§4)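 HT29 experiment B: 5 mM DFMO for 120 h before addition and throughout a further 96 h; refed at 96 h. Cells without DFMO cultured 96 h in total. Polyamines measured as nmol/mg protein (detection limit 0.2). SD from at least four separate experiments.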

[19] = test system: L1210; experiment: Compound level in 72 hr DFMO (5 mM)-treated L1210 cells after exposure to 10 uM spermidine; assay type: functional, cell-based; settings: Mus musculus; procedure, shortened: as §3
[20] = test system: SV3T3; experiment: Compound level in 96 hr DFMO (5 mM)-treated SV3T3 cells after exposure to 25 uM spermine; assay type: functional, cell-based; settings: Mus musculus
[21] = test system: HT-29; experiment: Compound level in 72 hr DFMO (5 mM)-treated HT-29 cells after exposure to 10 uM 1,12-dimethylspermine; assay type: functional, cell-based; settings: Homo sapiens, in the assay text read “120 hr” for “72 hr”; procedure, shortened: as §4
[22] = species on record: Homo sapiens; experiment: Compound level in DFMO-treated HT-29 cells after 96 h; assay type: functional, cell-based; procedure, shortened: as §4
[23] = test system: SV3T3; experiment: Compound level in 96 hr DFMO (5 mM)-treated SV3T3 cells after exposure to 10 uM spermine; assay type: functional, cell-based; settings: Mus musculus
[24] = test system: HT-29; experiment: Compound level in HT-29 cells after 96 h; assay type: functional, cell-based; settings: Homo sapiens; procedure, shortened: as §4
[25] = test system: SV3T3; experiment: Compound level in SV3T3 cells after 96 hr; assay type: functional, cell-based; settings: Mus musculus
[26] = test system: SV3T3; experiment: Compound level in 72 hr DFMO (5 mM)-treated SV3T3 cells after exposure to 1 uM 1,12-dimethylspermine; settings: Mus musculus
[27] = test system: HT-29; experiment: Compound level in 72 h DFMO (5 mM)-treated HT-29 cells after exposure to 25 uM spermidine; assay type: functional, cell-based; settings: Homo sapiens
[28] = test system: SV3T3; experiment: Compound level in 96 hr DFMO (5 mM)-treated SV3T3 cells after exposure to 25 uM 1,12-dimethylspermine; assay type: functional, cell-based; settings: Mus musculus
[29] = test system: L1210; experiment: Compound level in 72 h DFMO (5 mM)-treated L1210 cells after exposure to 10 uM spermine; assay type: functional, cell-based; settings: Mus musculus; procedure, shortened: as §3
[30] = test system: SV3T3; experiment: Compound level in 72 hr DFMO (5 mM)-treated SV3T3 cells after exposure to 10 uM spermine; assay type: functional, cell-based; settings: Mus musculus; procedure, shortened: as §2
[31] = test system: HT-29; experiment: Compound level in 72 hr DFMO (5 mM)-treated HT-29 cells after exposure to 10 uM spermine; assay type: functional, cell-based; settings: Homo sapiens; procedure, shortened: as §1
[32] = test system: L1210; settings: Mus musculus
[33] = test system: SV3T3; settings: Mus musculus; remark: listed apart in the source
[34] = test system: SV3T3; settings: Mus musculus; remark: listed apart in the source
[35] = test system: L1210; experiment: Compound level in L1210 cells after 72 h; assay type: functional, cell-based; settings: Mus musculus; procedure, shortened: as §3
[36] = test system: SV3T3; settings: Mus musculus; remark: listed apart in the source
[37] = test system: HT-29; experiment: Compound level in DFMO-treated HT-29 cells at 0 h; assay type: functional, cell-based; settings: Homo sapiens
[38] = test system: L1210; experiment: Compound level in 72 hr DFMO (5 mM)-treated L1210 cells after exposure to 10 uM 1,12-dimethylspermine; assay type: functional, cell-based; settings: Mus musculus; procedure, shortened: as §3
[39] = test system: HT-29; experiment: Compound level in 72 hr DFMO (5 mM)-treated HT-29 cells after exposure to 15 uM spermine; assay type: functional, cell-based; settings: Homo sapiens; procedure, shortened: as §1
[40] = test system: L1210; experiment: Compound level in DFMO-treated L1210 cells at 0 h; assay type: functional, cell-based; settings: Mus musculus; procedure, shortened: as §3
[41] = test system: HT-29; experiment: Compound level in HT-29 cells after 72 h; assay type: functional, cell-based; settings: Homo sapiens
[42] = test system: HT-29; experiment: Compound level in 96 hr DFMO (5 mM)-treated HT-29 cells after exposure to 10 uM spermine; assay type: functional, cell-based; settings: Homo sapiens
[43] = test system: SV3T3; experiment: Compound level in DFMO-treated SV3T3 cells at 0 h; assay type: functional, cell-based; settings: Mus musculus; procedure, shortened: as §2
[44] = test system: HT-29; experiment: Compound level in DFMO-treated HT-29 cells after 72 h; assay type: functional, cell-based; settings: Homo sapiens; procedure, shortened: as §1

Work on CC(N)CCNCCCCNCCCN (centres undefined) yielded a Level (nM (mg of protein)-1) [1] of 24.2, a Level (nM (mg of protein)-1) [2] of 2.4 and a Level (nM (mg of protein)-1) [3] of 21.3. It also gave a Level (nM (mg of protein)-1) [4] of 8.6, a Level (nM (mg of protein)-1) [5] of 11.8 and a Level (nM (mg of protein)-1) [6] of 33.1. It also gave a Level (nM (mg of protein)-1) [7] of 7.8, a Level (nM (mg of protein)-1) [8] of 7.8 and a Level (nM (mg of protein)-1) [9] of 63.4. For the same compound, the Level (nM (mg of protein)-1) [10] was 33.7, the Level (nM (mg of protein)-1) [11] was 4.4 and the Level (nM (mg of protein)-1) [12] was 4.2. The tR [13] was 40.5 min.
Compound NCCCNCCCCNCCCN [SPERMINE] has a Level (nM (mg of protein)-1) [14] of 9.5, a Level (nM (mg of protein)-1) [15] of 10.3 and a Level (nM (mg of protein)-1) [16] of 3.3. It also gave a Level (nM (mg of protein)-1) [17] of 13.5, a Level (nM (mg of protein)-1) [18] of 0.7 and a Level (nM (mg of protein)-1) [1] of 0.8. For the same compound, the Level (nM (mg of protein)-1) [2] was 3.8, the Level (nM (mg of protein)-1) [3] was 0.7 and the Level (nM (mg of protein)-1) [4] was 1.2. The Level (nM (mg of protein)-1) [19] was 16.3, the Level (nM (mg of protein)-1) [20] was 31.5 and the Level (nM (mg of protein)-1) [21] was 0.9. It also gave a Level (nM (mg of protein)-1) [22] of 4.4, a Level (nM (mg of protein)-1) [23] of 24.5 and a Level (nM (mg of protein)-1) [24] of 17.8. It also gave a Level (nM (mg of protein)-1) [25] of 7.1, a Level (nM (mg of protein)-1) [5] of 3.5 and a Level (nM (mg of protein)-1) [6] of 0.8. It also gave a Level (nM (mg of protein)-1) [26] of 7.8, a Level (nM (mg of protein)-1) [27] of 9 and a Level (nM (mg of protein)-1) [28] of 1. It also gave a Level (nM (mg of protein)-1) [29] of 35.6, a Level (nM (mg of protein)-1) [30] of 20.6 and a Level (nM (mg of protein)-1) [7] of 1.1. It also gave a Level (nM (mg of protein)-1) [8] of 1.1, a Level (nM (mg of protein)-1) [9] of 1.7 and a Level (nM (mg of protein)-1) [31] of 21.5. It also gave a Level (nM (mg of protein)-1) [32] of 7.3, a Level (nM (mg of protein)-1) [33] of 7.7 and a Level (nM (mg of protein)-1) [34] of 14.3. For the same compound, the Level (nM (mg of protein)-1) [35] was 9.1, the Level (nM (mg of protein)-1) [36] was 11.5 and the Level (nM (mg of protein)-1) [37] was 5.4 and 7.1. For the same compound, the Level (nM (mg of protein)-1) [38] was 3.2, the Level (nM (mg of protein)-1) [39] was 21.7 and the Level (nM (mg of protein)-1) [40] was 13.4. It also gave a Level (nM (mg of protein)-1) [10] of 0.3, a Level (nM (mg of protein)-1) [11] of 0.3 and a Level (nM (mg of protein)-1) [41] of 10.5. For the same compound, the Level (nM (mg of protein)-1) [12] was 0.4, the Level (nM (mg of protein)-1) [42] was 21.5 and the tR [13] was 40 min. For the same compound, the Level (nM (mg of protein)-1) [43] was 9.3 and 7.8 and the Level (nM (mg of protein)-1) [44] was 3.8.
Compound CC(N)CCNCCCCNCCC(C)N (centres undefined) has a Level (nM (mg of protein)-1) [16] of 29.4, a Level (nM (mg of protein)-1) [18] of 17.3 and a Level (nM (mg of protein)-1) [21] of 18.2. It also gave a Level (nM (mg of protein)-1) [26] of 4.2, a Level (nM (mg of protein)-1) [28] of 24.8 and a Level (nM (mg of protein)-1) [38] of 61.9. The tR [13] was 40.9 min.
